According to ChEMBL document CHEMBL4002590, “Design and Synthesis of a Pan-Janus Kinase Inhibitor Clinical Candidate (PF-06263276) Suitable for Inhaled and Topical Delivery for the Treatment of Inflammatory Diseases of the Lungs and Skin” (J Med Chem, 2017):
The source made the active and inactive calls. The rule behind the calls is not given here.

Assays:
[1] = molecular target: Tyrosine-protein kinase ABL1 (Homo sapiens) (UniProt P00519); experiment: Inhibition of recombinant human Abl kinase expressed in insect cells at 10 uM using Ulight-TK peptide substrate after 30 mins by LANCE method
Tyrosine-protein kinase ABL1 (Homo sapiens), sequence (P00519 whole entry): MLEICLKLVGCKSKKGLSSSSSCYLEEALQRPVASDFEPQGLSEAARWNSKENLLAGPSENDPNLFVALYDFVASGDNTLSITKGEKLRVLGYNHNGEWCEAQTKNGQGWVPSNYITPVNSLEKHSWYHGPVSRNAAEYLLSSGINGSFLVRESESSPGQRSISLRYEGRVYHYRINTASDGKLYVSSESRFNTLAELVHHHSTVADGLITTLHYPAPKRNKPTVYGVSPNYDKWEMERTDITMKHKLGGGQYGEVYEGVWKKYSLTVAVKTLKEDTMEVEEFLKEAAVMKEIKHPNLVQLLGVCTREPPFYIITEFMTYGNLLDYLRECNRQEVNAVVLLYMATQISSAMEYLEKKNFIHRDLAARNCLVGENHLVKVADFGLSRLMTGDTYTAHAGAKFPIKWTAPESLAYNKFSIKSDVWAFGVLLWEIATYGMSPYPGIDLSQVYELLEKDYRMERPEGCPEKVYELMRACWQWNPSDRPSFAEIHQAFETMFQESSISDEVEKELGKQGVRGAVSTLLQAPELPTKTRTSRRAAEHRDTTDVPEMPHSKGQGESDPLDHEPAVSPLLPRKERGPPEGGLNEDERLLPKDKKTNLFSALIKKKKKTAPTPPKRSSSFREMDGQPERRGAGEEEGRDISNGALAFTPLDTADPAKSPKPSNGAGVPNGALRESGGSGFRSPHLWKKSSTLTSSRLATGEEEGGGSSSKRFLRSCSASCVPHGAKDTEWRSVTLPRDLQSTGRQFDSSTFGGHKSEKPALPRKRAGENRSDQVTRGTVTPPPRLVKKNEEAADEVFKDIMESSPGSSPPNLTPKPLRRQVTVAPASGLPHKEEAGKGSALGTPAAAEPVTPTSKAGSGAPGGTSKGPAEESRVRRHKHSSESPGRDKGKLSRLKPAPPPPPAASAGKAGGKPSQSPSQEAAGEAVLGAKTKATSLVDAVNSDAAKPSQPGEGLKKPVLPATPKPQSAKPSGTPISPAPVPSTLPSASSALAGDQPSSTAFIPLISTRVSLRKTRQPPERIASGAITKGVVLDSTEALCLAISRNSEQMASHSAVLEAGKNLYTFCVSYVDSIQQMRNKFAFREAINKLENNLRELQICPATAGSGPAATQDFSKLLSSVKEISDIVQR
Summary of the method: (§1)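 Single-point screen at 10 μM within a broad panel of radioligand binding and enzyme inhibition assays covering receptors, transporters, enzymes and ion channels.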

Mus musculus [2] = experiment: Effect on nerve activation in mouse up to 2 mg inhalation administered as micelle vehicle to delta fiber sensory nerve preparation; conditions: in vivo, inhaled_or_intranasal
Summary of the method: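 Mouse A delta fiber sensory nerve preparation given up to 2 mg in 400 μL of micelle vehicle; nerve activation recorded.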

[3] = Chemical stability in lactose using micronized sample up to 4 weeks; type: physicochemical; conditions: 672 h
Summary of the method: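 Jet-milled (micronized, ~2 μm) material blended with lactose and monitored for chemical and physical stability for up to 4 weeks.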

[4] = Lipophilicity, logD of the compound by shake flask method; type: physicochemical; conditions: octanol/water
Summary of the method: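 log D measured by the shake flask method.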

JAK1/TYK2 (Homo sapiens) [5] = molecular target: T1, JAK1/TYK2 (Homo sapiens) (UniProt P23458+P29597)
hERG (KCNH2) = hERG (KCNH2) (Homo sapiens, UniProt Q12809); experiment: Inhibition of human ERG at 1 uM
hERG (KCNH2), sequence (Q12809 whole entry): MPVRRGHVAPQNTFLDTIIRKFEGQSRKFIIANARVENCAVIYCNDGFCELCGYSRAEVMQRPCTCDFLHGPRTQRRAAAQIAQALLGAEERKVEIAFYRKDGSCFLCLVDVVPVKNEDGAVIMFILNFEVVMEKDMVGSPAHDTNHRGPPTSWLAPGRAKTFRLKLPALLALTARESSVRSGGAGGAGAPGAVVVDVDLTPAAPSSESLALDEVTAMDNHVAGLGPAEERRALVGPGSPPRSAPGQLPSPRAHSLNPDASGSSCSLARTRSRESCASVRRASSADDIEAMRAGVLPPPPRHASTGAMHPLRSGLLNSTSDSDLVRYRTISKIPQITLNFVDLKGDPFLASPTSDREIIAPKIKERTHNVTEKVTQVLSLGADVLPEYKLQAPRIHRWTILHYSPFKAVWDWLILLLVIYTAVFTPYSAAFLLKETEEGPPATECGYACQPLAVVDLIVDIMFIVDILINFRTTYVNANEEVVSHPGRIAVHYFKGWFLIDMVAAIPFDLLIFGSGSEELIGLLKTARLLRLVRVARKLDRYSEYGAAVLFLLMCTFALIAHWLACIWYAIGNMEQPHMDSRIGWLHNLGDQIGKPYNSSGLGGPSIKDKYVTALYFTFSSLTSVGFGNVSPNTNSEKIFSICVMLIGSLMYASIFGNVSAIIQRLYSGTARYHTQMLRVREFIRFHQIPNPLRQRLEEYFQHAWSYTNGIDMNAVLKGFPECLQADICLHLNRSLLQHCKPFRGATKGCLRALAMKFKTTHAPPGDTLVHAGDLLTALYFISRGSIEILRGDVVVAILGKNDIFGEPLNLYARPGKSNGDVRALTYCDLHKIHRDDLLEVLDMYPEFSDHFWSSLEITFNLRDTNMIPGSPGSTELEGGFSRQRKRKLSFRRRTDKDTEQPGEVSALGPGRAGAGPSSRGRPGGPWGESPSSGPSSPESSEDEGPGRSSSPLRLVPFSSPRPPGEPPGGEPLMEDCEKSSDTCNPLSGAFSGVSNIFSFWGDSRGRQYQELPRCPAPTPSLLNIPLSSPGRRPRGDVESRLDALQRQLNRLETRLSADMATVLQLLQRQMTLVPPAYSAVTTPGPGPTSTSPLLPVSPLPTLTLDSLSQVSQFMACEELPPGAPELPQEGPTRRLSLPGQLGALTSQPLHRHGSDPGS
Summary of the method: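 hERG potassium current measured with compound at 1 μM.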

Mus musculus [6] = experiment: In vivo receptor occupancy at JAK1 in Balb/c mouse lungs at 10 to 100 ug, it measured after 4 hrs; type: functional, organism-based
Summary of the method: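 JAK1 target occupancy in mouse lung measured over time after i.t. administration of 10 μg or 100 μg.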

[7] = molecular target: Tyrosine-protein kinase JAK2 (Homo sapiens, UniProt O60674); experiment: Inhibition of GST tagged human recombinant JAK2 catalytic domain expressed in baculovirus using peptide substrate preincubated for 60 mins followed by substrate addition and measured after 60 mins by microfluidic assay
Tyrosine-protein kinase JAK2, sequence (O60674 whole entry, the tested form may be a part): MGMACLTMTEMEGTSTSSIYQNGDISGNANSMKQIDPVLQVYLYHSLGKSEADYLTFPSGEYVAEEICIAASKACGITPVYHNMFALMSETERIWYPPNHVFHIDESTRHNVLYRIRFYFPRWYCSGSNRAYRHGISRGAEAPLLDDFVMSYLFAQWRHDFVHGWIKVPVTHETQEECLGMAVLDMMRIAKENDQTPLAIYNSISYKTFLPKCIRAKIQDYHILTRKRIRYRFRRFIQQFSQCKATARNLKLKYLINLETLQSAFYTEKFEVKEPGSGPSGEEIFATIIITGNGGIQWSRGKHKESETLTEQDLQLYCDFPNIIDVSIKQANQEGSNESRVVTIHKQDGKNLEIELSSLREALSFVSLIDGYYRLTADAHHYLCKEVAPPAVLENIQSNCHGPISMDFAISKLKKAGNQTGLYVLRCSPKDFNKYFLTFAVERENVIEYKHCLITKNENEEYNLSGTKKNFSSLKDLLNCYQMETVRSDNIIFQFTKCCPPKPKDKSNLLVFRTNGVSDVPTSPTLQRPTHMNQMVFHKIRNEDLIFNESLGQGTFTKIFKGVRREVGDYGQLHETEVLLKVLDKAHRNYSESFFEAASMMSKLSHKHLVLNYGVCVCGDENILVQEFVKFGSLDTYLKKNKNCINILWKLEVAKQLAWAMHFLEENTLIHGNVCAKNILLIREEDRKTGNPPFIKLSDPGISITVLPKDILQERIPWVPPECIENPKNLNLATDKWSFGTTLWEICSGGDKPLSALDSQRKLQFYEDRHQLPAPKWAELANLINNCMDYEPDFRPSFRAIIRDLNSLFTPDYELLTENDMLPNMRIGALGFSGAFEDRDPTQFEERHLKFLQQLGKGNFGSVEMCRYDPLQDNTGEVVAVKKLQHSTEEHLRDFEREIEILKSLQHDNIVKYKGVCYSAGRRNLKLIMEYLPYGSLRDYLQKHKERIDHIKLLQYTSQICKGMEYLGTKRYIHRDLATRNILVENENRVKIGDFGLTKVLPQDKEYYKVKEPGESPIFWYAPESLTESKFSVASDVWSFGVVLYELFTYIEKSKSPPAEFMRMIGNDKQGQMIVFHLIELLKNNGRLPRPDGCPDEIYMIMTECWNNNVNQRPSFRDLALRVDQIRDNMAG
Summary of the method: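 Caliper microfluidic assay of peptide-substrate phosphorylation by the relevant JAK enzyme, run at 1 mM ATP; IC50 values are geometric means of at least three determinations.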

Canis familiaris [8] = experiment: Intrinsic clearance in dog at 0.1 mg/kg, iv administered as 30 mins infusion; type: ADME, organism-based, Canis lupus familiaris; conditions: in vivo, 0.5 h
[9] = molecular target: Acetylcholinesterase (Homo sapiens) (UniProt P22303); experiment: Inhibition of recombinant human acetylcholinesterase expressed in HEK-293 cells at 10 uM using acetylthiocholine substrate after 30 mins by photometry; type: cell-based; summary of the method: as §1
Acetylcholinesterase (Homo sapiens), sequence (P22303 whole entry): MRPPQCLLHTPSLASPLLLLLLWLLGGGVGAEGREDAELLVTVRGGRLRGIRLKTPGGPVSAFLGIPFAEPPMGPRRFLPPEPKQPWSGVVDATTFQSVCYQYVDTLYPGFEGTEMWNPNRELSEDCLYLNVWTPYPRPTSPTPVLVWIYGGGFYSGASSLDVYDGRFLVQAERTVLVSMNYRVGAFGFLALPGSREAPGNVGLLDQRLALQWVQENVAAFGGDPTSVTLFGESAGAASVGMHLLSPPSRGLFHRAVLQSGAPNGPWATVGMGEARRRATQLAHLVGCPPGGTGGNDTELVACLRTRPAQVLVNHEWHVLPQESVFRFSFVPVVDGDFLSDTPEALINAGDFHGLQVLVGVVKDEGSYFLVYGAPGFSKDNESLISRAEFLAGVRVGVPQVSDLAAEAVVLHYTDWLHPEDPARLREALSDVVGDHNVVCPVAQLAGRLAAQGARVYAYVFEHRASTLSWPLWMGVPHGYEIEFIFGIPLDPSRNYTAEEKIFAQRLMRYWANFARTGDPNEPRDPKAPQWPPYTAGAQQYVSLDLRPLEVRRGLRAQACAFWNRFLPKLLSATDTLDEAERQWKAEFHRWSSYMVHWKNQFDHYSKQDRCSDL

Canis familiaris [10] = experiment: Toxicity in iv dosed dog for 7 days; type: organism-based, Canis lupus familiaris; conditions: in vivo, 168 h
Summary of the method: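 Exploratory 7-day intravenous toxicology studies in rat and dog; margins expressed over total plasma AUC relative to projected exposure at a 200 μg human lung dose.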

[11] = Chemical stability in pH 8 solution at 40 degC up to 6 weeks; type: physicochemical; conditions: buffer, pH 8, 1008 h
[12] = molecular target: Tyrosine-protein kinase Lck (Homo sapiens) (UniProt P06239); experiment: Inhibition of recombinant human Lck kinase expressed in insect Sf21 cells at 10 uM using Ulight-Poly GAT[EAY(1:1:1)]n as substrate after 10 mins by LANCE assay; summary of the method: as §1
Tyrosine-protein kinase Lck (Homo sapiens), sequence (P06239 2-509 limits assumed): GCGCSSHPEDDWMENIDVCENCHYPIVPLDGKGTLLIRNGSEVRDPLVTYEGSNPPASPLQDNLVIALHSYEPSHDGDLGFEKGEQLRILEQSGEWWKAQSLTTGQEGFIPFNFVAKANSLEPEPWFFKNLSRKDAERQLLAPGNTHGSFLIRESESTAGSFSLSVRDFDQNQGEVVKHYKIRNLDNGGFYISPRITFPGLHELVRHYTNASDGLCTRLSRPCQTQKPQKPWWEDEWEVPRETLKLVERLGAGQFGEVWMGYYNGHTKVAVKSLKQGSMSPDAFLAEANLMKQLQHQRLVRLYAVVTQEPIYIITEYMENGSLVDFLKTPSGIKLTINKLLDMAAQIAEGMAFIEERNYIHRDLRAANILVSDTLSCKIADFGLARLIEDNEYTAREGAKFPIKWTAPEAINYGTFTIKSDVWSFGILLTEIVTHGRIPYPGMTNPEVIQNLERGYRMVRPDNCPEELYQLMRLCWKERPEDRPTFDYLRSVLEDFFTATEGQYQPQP

[13] = Volume of distribution at steady state in rat at 0.5 mg/kg, iv; type: ADME, organism-based; conditions: in vivo, read-out: Vdss
[14] = molecular target: Vascular endothelial growth factor receptor 2 (Homo sapiens) (UniProt P35968); experiment: Inhibition of recombinant human KDR kinase expressed in insect Sf21 cells at 10 uM using Ulight-CAGAGAIETDKEYYTVKD as substrate after 60 mins by LANCE assay; summary of the method: as §1
[15] = molecular target: Aurora kinase A (Homo sapiens) (UniProt O14965); experiment: Inhibition of recombinant human AurA/Aur 2 kinase expressed in insect Sf21 cells at 10 uM using Ulight-RRRSLLE substrate after 15 mins by LANCE assay; summary of the method: as §1
Aurora kinase A (Homo sapiens), sequence (O14965 whole entry, the tested form may be a part): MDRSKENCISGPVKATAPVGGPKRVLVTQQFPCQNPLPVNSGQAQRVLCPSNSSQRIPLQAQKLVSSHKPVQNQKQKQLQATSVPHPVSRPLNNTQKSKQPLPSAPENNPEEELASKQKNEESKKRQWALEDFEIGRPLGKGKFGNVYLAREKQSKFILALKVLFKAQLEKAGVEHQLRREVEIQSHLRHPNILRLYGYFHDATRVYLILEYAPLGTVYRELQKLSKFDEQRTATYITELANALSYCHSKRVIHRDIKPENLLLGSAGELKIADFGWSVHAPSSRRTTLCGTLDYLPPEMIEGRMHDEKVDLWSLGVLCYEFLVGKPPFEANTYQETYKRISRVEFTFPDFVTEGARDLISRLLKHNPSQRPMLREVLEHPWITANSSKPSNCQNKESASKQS

[16] = Plasma protein binding in dog at 0.1 mg/kg, iv administered as 30 mins infusion; type: ADME, organism-based, Canis lupus familiaris; conditions: read-out: PPB
Mus musculus [17] = experiment: In vivo inhibition of JAK2 homodimer in Balb/c mouse assessed as inhibition of GM-CSF induced STAT5 phosphorylation in blood at 10 ug, it for 12 consecutive days; type: functional, organism-based
Summary of the method: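 After i.t. dosing in mouse, GM-CSF-induced phosphorylated STAT5 measured in blood; percent inhibition ± 95% CI from geometric means versus vehicle groups; N = 3.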

Rattus norvegicus [18] = experiment: Genotoxicity in iv dosed rat after 7 days by peripheral blood micronucleus assay; type: toxicity, organism-based; conditions: in vivo, 168 h
[19] = Oral bioavailability in rat at 1 mg/kg; type: ADME, organism-based; conditions: in vivo
Salmonella typhimurium = experiment: Genotoxicity in Salmonella typhimurium by Ames test; type: toxicity; conditions: salmonella enterica subsp. enterica serovar typhimurium
Rattus norvegicus [20] = experiment: Unbound clearance in rat at 0.5 mg/kg, iv; type: ADME, organism-based; conditions: in vivo
Rattus norvegicus [21] = species on record: Rattus norvegicus; experiment: Displacement of [3H]batrachotoxinin from rat cerebral cortex sodium channel site-2 at 10 uM after 60 mins by scintillation counting method relative to control; summary of the method: as §1
JAK1/TYK2 (Homo sapiens) [22] = molecular target: T1, JAK1/TYK2 (Homo sapiens); remark: listed apart in the source
[23] = Terminal half life in iv dosed rat at 0.5 mg/kg; type: ADME, organism-based; conditions: in vivo, read-out: beta t1/2 (converted)
[24] = Chemical stability in pH 8 solution at 40 degC after 1 to 2 days; type: physicochemical; conditions: buffer
Summary of the method: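 Hydrolytic stability followed over 1–2 days at pH 8.0 and 40 °C; percent degradation recorded.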

Mus musculus [25] = experiment: In vivo inhibition of JAK2/TYK2 in Balb/c mouse model of IL-23 induced inflammation assessed as reduction of ear swelling pretreated topically as 4 % solution bid on ear for 12 consecutive days followed by IL-23 stimulation at 2 hrs post compound treatment on day 2, 4, 7, 9 and 11; type: functional
Summary of the method: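 Mouse ear dermal model: compound applied topically as a 4% solution in propylene glycol 30, PEG400 30, dimethyl isosorbide 10, glycerin 25.9, BHA 0.1 (% wt/wt); repeated IL-23 ear injections, with ear swelling followed over 11 days.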

Canis familiaris [26] = experiment: Unbound clearance in dog at 0.1 mg/kg, iv administered as 30 mins infusion; type: ADME, organism-based, Canis lupus familiaris; conditions: in vivo, 0.5 h
JAK2/JAK1 (Homo sapiens) = JAK2/JAK1 (Homo sapiens) (UniProt P23458+O60674)
JAK3/JAK1 (Homo sapiens) = JAK3/JAK1 (Homo sapiens) (UniProt P52333+P23458)

Structure (SMILES): CCc1cc(O)c(F)cc1-c1ccc2c(-c3nc4c([nH]3)CCN(C(=O)c3cnc(N5CCCCC5)cn3)C4)n[nH]c2c1
- inhibition [1]: > 50%
- Activity (Mus musculus [2]): Non-Toxic
- Stability [3]: Stable
- logD [4]: 3.9
- fIC50 (JAK1/TYK2 (Homo sapiens) [5]): 0.62 nM
- inhibition at 1 µM (hERG (KCNH2)): < 1%
- Activity (Mus musculus [6]): Active
- IC50 [7]: 0.0231 µM
- CL (Canis familiaris [8]): 1.08 L/h/kg
- inhibition [9]: > 50%
- Activity (Canis familiaris [10]): Non-Toxic
- Stability [11]: Stable
- inhibition [12]: > 50%
- Vd [13]: 0.8 L/kg
- inhibition [14]: > 50%
- inhibition [15]: > 50%
- fraction unbound at 0.5 h [16]: ≤ 0.001
- inhibition (Mus musculus [17]): inactive
- Activity (Rattus norvegicus [18]): Non-Toxic
- bioavailability [19]: < 5%
- Activity (Salmonella typhimurium): Non-Toxic
- CL free (Rattus norvegicus [20]): > 2880 L/h/kg
- inhibition (Rattus norvegicus [21]): > 50%
- fIC50 (JAK1/TYK2 (Homo sapiens) [22]): 4.2 nM
- half-life [23]: 2.1 h
- Stability [24]: Stable
- inhibition (INH) (Mus musculus [25]): 48%
- CL free (Canis familiaris [26]): > 1080 L/h/kg
- fIC50 (JAK2/JAK1 (Homo sapiens)): 2.1 nM
- fIC50 (JAK3/JAK1 (Homo sapiens)): 1.8 nM
